The list is not random: actives were taken first. Their share in the collection is about 2.3%.
MEKK2mut PB1 HTS: signal of MEK5 binding to mutant human MEKK2 PB1 domain. 290,000 tested, 0.35% active. AID 1530. bead flow cytometry, Alexa488-MEK5 binding to MEKK2 mutant. percent response, % at 10 µM; in the data active = percent response above about 24%, passing the limit was not always enough
MEKK2 WT-MEK5: raises or lowers MEK5 binding to wildtype human MEKK2 PB1 domain; Q9Y2U5; bead flow cytometry, Alexa488-MEK5 binding to MEKK2 WT; actives lie on both sides; binding response (% of control), % at 10 µM; 290,000 tested, 1.1% active; AID 1531; in the data active = binding response below about 67% or above about 130%
Arr AP2 block: blocks beta-arrestin peptide binding to AP2 adaptin; FITC-arrestin peptide / GST-AP2 beads, flow cytometry; AP2 beta2 appendage carries R879A mutation; inhibition, % at 10 µM; 340,000 tested, 0.31% active; AID 504490;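 active = inhibition above a set limit, near 3 SD of compounds lacking own fluorescence, cut at about 54% in these data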;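 also: plate controls were DMSO wells for no effect and 5 µM unlabelled arrestin peptide for full effect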
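Material – GST-tagged AP2 beta2-adaptin appendage (R879A) on 4 µm glutathione beads · Probe or stimulus – fluorescein-tagged arrestin peptide at 50 nM final · Timing – 12 min plus 1 h, RT · Detection – bead flow cytometry, FITC channel · Read-out basis – inhibition as reduced fluorescein signal on beads, percent · Medium – PBS plus Tween 20 (0.05%) and BSA (0.1%)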
MEKK3 PB1 HTS: MEKK3-MEK5 PB1 interaction, increase or decrease | bead-based flow cytometry, Alexa488-MEK5 binding to MEKK3; actives lie on both sides; 0 = blocked by unlabeled MEK5, 100 = vehicle | binding response (% of control), % at 10 µM | 290,000 tested, 1.4% active;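 active = binding response more than 3 SD above or below the average of its plate-row segment, actives on both sides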;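 also: Alexa488 bead fluorescence after subtracting the streptavidin-only scavenger bead signal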
Target sequence (Q99759 whole entry, looked up): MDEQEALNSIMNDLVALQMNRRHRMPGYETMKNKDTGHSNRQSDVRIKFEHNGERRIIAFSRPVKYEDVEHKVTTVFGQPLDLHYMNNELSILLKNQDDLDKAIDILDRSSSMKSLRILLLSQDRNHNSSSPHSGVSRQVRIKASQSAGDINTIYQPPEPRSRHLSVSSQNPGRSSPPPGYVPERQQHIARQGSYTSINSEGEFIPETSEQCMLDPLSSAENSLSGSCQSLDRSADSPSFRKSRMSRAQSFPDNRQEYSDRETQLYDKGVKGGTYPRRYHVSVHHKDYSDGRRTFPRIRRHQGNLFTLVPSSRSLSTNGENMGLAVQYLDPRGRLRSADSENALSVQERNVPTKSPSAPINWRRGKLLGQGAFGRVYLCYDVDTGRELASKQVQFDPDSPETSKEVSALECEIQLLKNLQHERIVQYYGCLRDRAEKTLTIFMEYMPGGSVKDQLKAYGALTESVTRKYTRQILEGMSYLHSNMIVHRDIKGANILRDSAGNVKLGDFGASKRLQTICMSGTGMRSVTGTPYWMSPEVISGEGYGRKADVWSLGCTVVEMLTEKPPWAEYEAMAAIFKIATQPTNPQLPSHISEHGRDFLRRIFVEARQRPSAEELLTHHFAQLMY
MEKK2wt confirm: raises or lowers MEK5 binding to wildtype human MEKK2, retest. shares compounds with MEKK3 PB1 HTS. bead flow cytometry, Alexa488-MEK5 binding to MEKK2 WT; actives lie on both sides. 5,900 tested, 2.4% active. AID 1892. binding response (% of control), % at 10 µM; in the data active = binding response below about 16% or above about 210%; inactive = in between
MEKK2mut confirm: signal of MEK5 binding to mutant human MEKK2, retest; shares compounds with MEKK3 PB1 HTS; bead flow cytometry, Alexa488-MEK5 binding to MEKK2 mutant; percent response, % at 10 µM; 5,900 tested, 2% active; in the data active = percent response mostly above about 71%, no sharp cut-off; inactive = mostly below about 38%;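 also: higher means compound restores mutant binding toward wildtype level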
MEKK3-MEK5 inh: MEKK3-MEK5 PB1 inhibition, single concentration confirmation; bead flow cytometry, Alexa488-MEK5 binding to MEKK3; active compounds read low; 5,900 tested, 1.8% active; binding response (% of control), % at 10 µM; shares compounds with MEKK3 PB1 HTS; AID 1894;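 active = binding response below 72% of control, or above a set upper limit, though filed actives all read lower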;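 also: 100% = DMSO only wells and 0% = binding blocked by excess unlabeled MEK5; lower values mean stronger disruption of MEK5 binding to MEKK3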
Starred values were filed as active, the others as inactive; nt = not tested or not shown; [ ] = another dose, or the depositor's remark.

SMILES | MEKK2mut PB1 HTS | MEKK2 WT-MEK5 | Arr AP2 block | MEKK3 PB1 HTS | MEKK2wt confirm | MEKK2mut confirm | MEKK3-MEK5 inh
COc1cc(CCC(=O)OCC(=O)Nc2nc(C)c(Cl)cc2Cl)cc(OC)c1OC | -32 | 12*[inhibitor] | 19 | 102 | 95 | -10 | 97
CC1(C)CC(NCc2cccc([N+](=O)[O-])c2)CC(C)(C)N1 | 6 | 107 | 4 | 106 | nt | nt | nt
O=[N+]([O-])c1ccc(O)c(C=Nc2ccc3c(c2)OCCO3)c1 | 1 | 99 | 13 | 142* | 97 | -6 | 100
OCC[C@H]1C[C@@H](O)[C@H](O)[C@]2(OCc3ccccc32)O1 | nt | nt | 2 | nt | nt | nt | nt
CCN(CC(=O)Nc1ccc(C(C)=O)cc1)CC(=O)Nc1cccc(OC)c1 | -6 | 95 | 3 | 100 | nt | nt | nt
CCOC(=O)C1CCN(C(=O)COC(=O)CSc2ccc([N+](=O)[O-])cc2)CC1 | nt | nt | 21 | nt | nt | nt | nt
O=[N+]([O-])c1ccc(O)c(C=Nc2ccc3oc(Cc4ccc(Cl)cc4)nc3c2)c1 | 174* | 106 | nt | 134* | 93 | -4 | 104
O=C(Nc1cc(S(=O)(=O)N2CCCCC2)ccc1N1CCOCC1)c1cc(=O)[nH]c2ccccc12 | -1 | 105 | -3 | 110 | nt | nt | nt
COc1ccc(N2C(=O)/C(=C/c3cccnc3)NC2=S)cc1 | 2 | 112 | 6 | 138* | 87 | -2 | 99
CCC1=Nc2cc(C(=O)NCCCN3CCOCC3)ccc2Sc2ccccc21 | 2 | 103 | -5 | 98 | nt | nt | nt
CN(Cc1c(F)cccc1Cl)C(=O)c1cnc2ccccc2n1 | -5 | 96 | -6 | 101 | nt | nt | nt
O=c1c2cc(Cl)ccc2oc2nc3n(c(=O)c12)CCCS3 | -9 | 81 | 6 | 74*[inhibitor] | 102 | 4 | 102
O=C(Nc1cc(Cl)ccc1N1CCOCC1)c1ccc(=O)[nH]c1 | nt | nt | 8 | nt | nt | nt | nt
COc1ccc(CNC(=O)CN(Cc2ccc(F)cc2)C(=O)c2csnn2)cc1 | 5 | 124 | -25 | 148* | 98 | -2 | 97
C1CCC(C23CC4CC(CC(C4)C2)C3)NC1 (stereo not given) | 7 | 100 | 17 | 123* | 101 | -1 | 102
CCOc1ccc(C2C(C(=O)Nc3ccccc3)=C(C)N=c3s/c(=C/c4cccc(OCC(=O)O)c4)c(=O)n32)cc1 (stereo not given) | -10 | 82 | 16 | 94 | nt | nt | nt
Cc1nnc(-c2ccc(N3CCOCC3)c([N+](=O)[O-])c2)o1 | nt | nt | -1 | nt | nt | nt | nt
Cc1nn(CC(=O)c2ccccc2Cl)c(C)c1[N+](=O)[O-] | -4 | 98 | -24 | 104 | nt | nt | nt
O=C(Nc1cccc(C(F)(F)F)c1)N1CCC(c2nc(-c3ccc(F)cc3)no2)CC1 | 24 | 173* | -9 | 119 | 118 | 6 | 105
CC(C)(C)S(=O)(=O)c1cnc(-c2ccccn2)nc1N | -12 | 93 | 14 | 92 | nt | nt | nt
O=C1/C(=C/c2cccs2)N=C(c2cccs2)N1Nc1ccccc1 | -16 | 57*[inhibitor] | 28 | 88 | 78 | -8 | 103
COC(=O)c1sc2nc(C)nc(SCC(=O)C(C)(C)C)c2c1C | -8 | 88 | 10 | 100 | nt | nt | nt
CSCCC(NC(=O)C1CC1)c1nc2ccccc2[nH]1 (stereo not given) | -2 | 97 | 8 | 99 | nt | nt | nt
CC(=O)Nc1ccc(S(=O)(=O)NCCC(=O)NC(C)c2cccs2)cc1 (stereo not given) | nt | nt | -5 | nt | nt | nt | nt
O=C(Nc1ccc(Cl)c(Cl)c1)c1ccncc1 | 1 | 102 | -4 | 100 | nt | nt | nt
Cc1nc(COC(=O)c2ccc(CO)cc2)cs1 | -21 | 0.0*[inhibitor] | 1 | 0.0*[inhibitor] | 106 | 1 | 105
Cc1c(N2C(=O)c3ccc(Br)cc3C2=O)c(=O)n(-c2ccccc2)n1C | -16 | 3.0*[inhibitor] | -1 | 2.0*[inhibitor] | 97 | 5 | 100
CC(C)(C)NC(=O)NC(=O)CN1CCN(C(c2ccccc2)c2ccccc2)CC1 | 7 | 144 | 10 | 157* | 100 | 1 | 100
Cc1ccc(OCC(O)CN2C(=O)NC(C)(C)C2=O)cc1 (stereo not given) | 8 | 90 | 4 | 73*[inhibitor] | 100 | -7 | 101
O=C(NNc1ncnc2ccccc12)c1cccc(Cl)c1 | -2 | 95 | -15 | 97 | nt | nt | nt
